Measured values: ChEMBL document CHEMBL3612047, “Synthesis, antiproliferative activity and possible mechanism of action of novel 2-acetamidobenzamides bearing the 2-phenoxy functionality” (Bioorg Med Chem, 2015)
Calls of active or inactive are those of the source. No cut-off for these calls is given here.

How the values were obtained:
K562 [1] = assay: Growth inhibition of human K562 cells at 10 uM incubated for 24 hrs by trypan blue dye exclusion assay; assay type: functional; conditions: K562, 24 h, read-out: GI
Method in brief: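 K562 cells in medium with 5% FBS at 37 °C, 5% CO₂. About 2 × 10⁵ cells/mL cultured 24 h, then compound added at 10 μM. After 24 h exposure, cells counted by hemocytometer and viability scored by trypan blue exclusion, reported as percent growth inhibition.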

K562 [2] = assay: Growth inhibition of human K562 cells incubated for 24 hrs by trypan blue dye exclusion assay; assay type: functional, cell-based; conditions: K562, 24 h
Method in brief: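 K562 cells, about 2 × 10⁵ cells/mL, precultured 24 h, then exposed 24 h to a range of compound concentrations. Viable cells counted by hemocytometer with trypan blue exclusion to derive IC₅₀.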

A549 = assay: Growth inhibition of human A549/ATCC cells by NCI standard protocol based method; assay type: functional
Method in brief: (§1)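 NCI full 60-cell-line panel, 5-dose assay to the NCI standard protocol. GI₅₀ is the molar concentration inhibiting 50% net cell growth. Mean graph midpoint is averaged over all lines; where the effect is not reached, the highest tested concentration is used.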

[3] = Growth inhibition of human HOP92 cells by NCI standard protocol based method; assay type: functional; conditions: HOP-92; method in brief: as §1
NCI-H226 = assay: Growth inhibition of human NCI-H226 cells by NCI standard protocol based method; assay type: functional; method in brief: as §1
NCI-H460 = assay: Growth inhibition of human NCI-H460 cells by NCI standard protocol based method; assay type: functional; method in brief: as §1
[4] = Growth inhibition of human COLO205 cells by NCI standard protocol based method; assay type: functional; conditions: COLO 205; method in brief: as §1
HCT-116 = assay: Growth inhibition of human HCT116 cells by NCI standard protocol based method; assay type: functional; method in brief: as §1
HCT-15 = assay: Growth inhibition of human HCT15 cells by NCI standard protocol based method; assay type: functional; method in brief: as §1
HT-29 = assay: Growth inhibition of human HT-29 cells by NCI standard protocol based method; assay type: functional; method in brief: as §1
KM12 = assay: Growth inhibition of human KM12 cells by NCI standard protocol based method; assay type: functional; method in brief: as §1
SNB-75 = assay: Growth inhibition of human SNB75 cells by NCI standard protocol based method; assay type: functional
Method in brief: (§2)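 NCI 60-cell-line screen, standard NCI protocol. Single high dose of 10⁻⁵ M first, then a 5-dose assay across the full panel. Reported as GI₅₀, TGI and LC₅₀, the molar concentrations giving 50% net growth inhibition, total growth inhibition and 50% net cell death. Where an effect was not reached, the highest tested concentration was used.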

SK-MEL-2 = assay: Growth inhibition of human SK-MEL-2 cells by NCI standard protocol based method; assay type: functional; method in brief: as §1
SK-MEL-28 = assay: Growth inhibition of human SK-MEL-28 cells by NCI standard protocol based method; assay type: functional; method in brief: as §1
SK-MEL-5 = assay: Growth inhibition of human SK-MEL-5 cells by NCI standard protocol based method; assay type: functional; method in brief: as §1
IGROV-1 = assay: Growth inhibition of human IGROV1 cells by NCI standard protocol based method; assay type: functional; method in brief: as §1
OVCAR-4 = assay: Growth inhibition of human OVCAR4 cells by NCI standard protocol based method; assay type: functional; method in brief: as §1
OVCAR-8 = assay: Growth inhibition of human OVCAR8 cells by NCI standard protocol based method; assay type: functional; method in brief: as §1
[5] = Growth inhibition of human RXF393 cells by NCI standard protocol based method; assay type: functional; conditions: RXF 393; method in brief: as §1
TK-10 = assay: Growth inhibition of human TK10 cells by NCI standard protocol based method; assay type: functional; method in brief: as §2
PC-3 = assay: Growth inhibition of human PC3 cells by NCI standard protocol based method; assay type: functional; method in brief: as §1
MCF7 = assay: Growth inhibition of human MCF7 cells by NCI standard protocol based method; assay type: functional; method in brief: as §1
[6] = Growth inhibition of human NCI60 cells by NCI standard protocol based method; assay type: functional; conditions: for TGI: read-out: pTGI (converted); method in brief: as §1
Tubulin (Homo sapiens) = Tubulin (Homo sapiens) (UniProt P68371+Q9H4B7+P0DPH7+P68366+Q13509+Q71U36+P04350+Q3ZCM7+P07437+P68363+Q9BQE3+Q6PEY2+Q13885+Q9BVA1+Q9BUF5); assay: Inhibition of tubulin (unknown origin) assembly; assay type: protein-complex assay
K562 [7] = assay: Induction of mitotic arrest in human K562 cells; assay type: functional, cell-based
K562 [8] = assay: Induction of morphological changes in human K562 cells at 10 and 25 uM incubated for 48 hrs by light microscopy; assay type: functional, cell-based
Method in brief: (§3)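 K562 cells (8 × 10³/well) plated on poly-D-lysine-coated wells and treated at 10 or 25 μM for 48 h. Examined by light microscopy at 200× for shape, detachment, cell number and cell size.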

K562 [9] = assay: Reduction in cell number of human K562 cells at 10 and 25 uM incubated for 48 hrs by light microscopy; assay type: functional, cell-based; method in brief: as §3
K562 [10] = assay: Reduction in cell size of human K562 cells at 10 and 25 uM incubated for 48 hrs by light microscopy; assay type: functional, cell-based; method in brief: as §3
K562 [11] = assay: Induction of morphological changes in human K562 cells assessed as cell detachment at 10 and 25 uM incubated for 48 hrs by light microscopy; assay type: functional, cell-based; method in brief: as §3
K562 [12] = assay: Induction of cell cycle arrest in human K562 cells assessed as accumulation at G0/G1 phase at 10 uM incubated for 24 hrs by propidium iodide staining based flow cytometry (reference value: 54.9%); assay type: functional
K562 [13] = assay: Induction of cell cycle arrest in human K562 cells assessed as accumulation at sub G0/G1 phase at 10 uM incubated for 48 hrs by propidium iodide staining based flow cytometry (reference value: 0.8%); assay type: functional
K562 [14] = assay: Induction of cell cycle arrest in human K562 cells assessed as accumulation at G0/G1 phase at 10 uM incubated for 48 hrs by propidium iodide staining based flow cytometry (reference value: 56.6%); assay type: functional
K562 [15] = assay: Induction of cell cycle arrest in human K562 cells assessed as accumulation at G2/M phase at 10 uM incubated for 48 hrs by propidium iodide staining based flow cytometry (reference value: 27.4%); assay type: functional
K562 [16] = assay: Induction of apoptosis in human K562 cells assessed as nuclear fragmentation at 10 uM incubated for 48 hrs by Hoechst 33342 staining based fluorescence microscopy; assay type: functional, cell-based
Method in brief: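 K562 cells (8 × 10³/well) on poly-D-lysine-coated wells, allowed to adhere overnight. Stained with Hoechst 33342 for 30 min, washed with PBS, resuspended in medium, then treated at 10 μM for 48 h.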

K562 [17] = assay: Induction of apoptosis in human K562 cells assessed as early apoptotic cells level at 10 uM incubated for 24 hrs by Annexin-V and propidium iodide staining staining based flow cytometry (reference value: 1.6%); assay type: functional
K562 [18] = assay: Induction of apoptosis in human K562 cells assessed as necrotic cells level at 10 uM incubated for 24 hrs by Annexin-V and propidium iodide staining staining based flow cytometry (reference value: 0.3%); assay type: functional
K562 [19] = assay: Induction of apoptosis in human K562 cells assessed as reduction in pro-caspase-3 levels at 10 uM incubated for 48 hrs by Western blot method relative to basal level; assay type: functional; conditions: K562, 48 h
Method in brief: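 K562 cells were seeded at 1.5 × 10⁵/well and treated 48 h. Lysate protein was measured by Lowry assay and run on SDS-PAGE. Blots on nitrocellulose were probed with alkaline phosphatase-conjugated antibodies to pro-caspases 3 and 6. Loading was checked by Ponceau red and β-actin immunoblot, with level expressed against basal. Three independent experiments.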

SMILES	inhibition of growth at 10 µM (K562 [1])	IC50 (K562 [2])	GI50 (A549)	GI50 [3]	GI50 (NCI-H460)	GI50 [4]	GI50 (HCT-116)	GI50 (HCT-15)	GI50 (HT-29)	GI50 (KM12)	GI50 (SNB-75)	GI50 (SK-MEL-2)	GI50 (SK-MEL-28)	GI50 (SK-MEL-5)	GI50 (IGROV-1)	GI50 (OVCAR-8)	GI50 [5]	GI50 (TK-10)	GI50 (PC-3)	GI50 (MCF7)	further results
COc1cc(NC(=O)COc2ccccc2)c(C(N)=O)cc1OC	72.8%	0.58 µM	0.917 µM	17.7 µM	0.529 µM	0.453 µM	0.62 µM	0.804 µM	0.437 µM	0.443 µM	0.547 µM	0.203 µM	24.2 µM	0.766 µM	4.07 µM	3.01 µM	1.69 µM	14.4 µM	2.23 µM	0.661 µM	GI50 (NCI-H226): 42.8 µM; GI50 (OVCAR-4): > 100 µM; GI50 [6]: 1.95 µM; LC50 [6]: 93.3 µM; TGI [6]: 49 µM; inhibition (Tubulin (Homo sapiens)): inactive; Activity (K562 [7]): Active; Activity (K562 [8]): Active; Activity (K562 [9]): Active; Activity (K562 [10]): Active; Activity (K562 [11]): Active; Activity (K562 [12]): 80%; Activity (K562 [13]): 20.6%; Activity (K562 [14]): 39.4%; Activity (K562 [15]): 31.2%; Activity (K562 [16]): Active; Activity (K562 [17]): 22.7%; Activity (K562 [18]): 2.3%; inhibition at 10 µM (K562 [19]): 50%
NC(=O)c1cc(Cl)ccc1NC(=O)COc1ccccc1	87%	1.3 µM	7.06 µM	5.7 µM	3 µM	2.51 µM	2.72 µM	1.57 µM	1.74 µM	2.13 µM	1.81 µM	5.08 µM	6.25 µM	7.45 µM	5.6 µM	7.06 µM	3.93 µM	63.8 µM	3.22 µM	1.81 µM	GI50 [6]: 4.9 µM; LC50 [6]: 100 µM; TGI [6]: 72.4 µM; inhibition (Tubulin (Homo sapiens)): inactive; Activity (K562 [7]): Active
COc1ccc(NC(=O)COc2ccccc2)c(C(N)=O)c1	85.3%	1.1 µM	0.908 µM	0.414 µM	0.484 µM	0.487 µM	0.518 µM	0.432 µM	0.388 µM	0.388 µM	0.245 µM	0.611 µM	0.502 µM	1.68 µM	4.75 µM	3.13 µM	1.4 µM	23.8 µM	0.464 µM	0.497 µM	GI50 (NCI-H226): 21.5 µM; GI50 (OVCAR-4): > 100 µM; GI50 [6]: 0.891 µM; LC50 [6]: 97.7 µM; TGI [6]: 49 µM; inhibition (Tubulin (Homo sapiens)): inactive; Activity (K562 [7]): Active
NC(=O)c1cc(I)ccc1NC(=O)COc1ccccc1	73%	0.16 µM	0.732 µM	1.5 µM	0.425 µM	0.353 µM	0.517 µM	0.253 µM	0.349 µM	0.308 µM	0.215 µM	0.463 µM	1.79 µM	0.533 µM	1.37 µM	0.904 µM	0.413 µM	8.11 µM	0.428 µM	0.23 µM	GI50 (NCI-H226): 4.94 µM; GI50 [6]: 0.692 µM; LC50 [6]: 89.1 µM; TGI [6]: 35.5 µM; inhibition (Tubulin (Homo sapiens)): inactive; Activity (K562 [7]): Active; Activity (K562 [8]): Active; Activity (K562 [9]): Active; Activity (K562 [10]): Active; Activity (K562 [11]): Active; Activity (K562 [12]): 78.5%; Activity (K562 [13]): 32.9%; Activity (K562 [14]): 45.2%; Activity (K562 [15]): 13.3%; Activity (K562 [16]): Active; Activity (K562 [17]): 24.5%; Activity (K562 [18]): 0.9%; inhibition at 10 µM (K562 [19]): 40%
